Assay results published in ChEMBL document CHEMBL1153856, “Synthesis and spectral characterization of a new class of N-(N-methylpiperazinoacetyl)-2,6-diarylpiperidin-4-ones: antimicrobial, analgesic and antipyretic studies” (2009).
≈ marks a conversion by molar mass, not a printed value.

Experiments:
Format in all cases: functional
[1] = system: Aspergillus flavus; experiment: Antimicrobial activity against Aspergillus flavus after 72 to 96 hrs by twofold serial dilution method
Outline: (§1)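 Twofold serial broth dilution in Sabouraud dextrose broth at pH 5.6. Spores came from 1–7-day Sabouraud agar slants, final inoculum 1.1–1.5 × 10² cfu/mL. Compound stocks were 1 mg/mL in DMSO, diluted 1:5 into seeded broth, then six serial dilutions. Incubation was 28 ± 1 °C for 72–96 h, with growth and solvent controls. MIC was read visually; amphotericin B was the standard.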

[2] = system: Salmonella enterica subsp. enterica serovar Typhi str. CT18; experiment: Antimicrobial activity against Salmonella typhi after 24 hrs by twofold serial dilution method
Outline: (§2)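 Twofold serial broth dilution in nutrient broth at pH 7.4 ± 0.2. Compound stocks were 1 mg/mL in DMSO, diluted 1:5 into seeded broth, then six serial dilutions. Inocula came from 24 h nutrient-agar cultures, final 10⁵ cfu/mL. Incubation was 37 ± 1 °C for 24 h, with growth and solvent controls. MIC was read visually; ciprofloxacin was the standard.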

[3] = system: Rattus norvegicus; experiment: Antipyretic activity against brewer's yeast-induced hyperthermia in Wistar rat assessed as change in rectal temperature at 30 mg/kg, po after 60 mins
Outline: (§3)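 Wistar rats of both sexes, 200–250 g, received brewer's yeast in normal saline sc. Rectal temperature was taken with a digital thermometer (precision 0.1 °C). At 18 h, rats whose temperature had risen 0.3–0.5 °C were selected. Test compounds (30 or 60 mg/kg) or indomethacin (5 mg/kg) were given orally in 1% CMC; controls received vehicle only. Temperature was measured at 30, 60, 90, 120 and 150 min, mean ± SEM.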

[4] = system: Rattus norvegicus; experiment: Antipyretic activity against brewer's yeast-induced hyperthermia in Wistar rat assessed as change in rectal temperature at 30 mg/kg, po after 90 mins; outline: as §3
[5] = system: Rattus norvegicus; experiment: Antipyretic activity against brewer's yeast-induced hyperthermia in Wistar rat assessed as change in rectal temperature at 30 mg/kg, po after 120 mins; outline: as §3
[6] = system: Mus musculus; experiment: Analgesic activity in albino mouse assessed as inhibition of acetic acid-induced writhing response at 30 mg/kg, po administered 1 hr prior to acetic acid challenge relative to control
Outline: (§4)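 Albino mice of both sexes, 20–25 g, n = 6 per group. Doses of 30, 60 or 90 mg/kg were given orally as suspensions in 1% sodium CMC. 1 h later, 1% acetic acid in normal saline (10 mL/kg) was injected ip. Complete extension of either hind limb counted as a writhe. Counting started 5 min after injection and ran 30 min. Results are % inhibition = [1 − T/C] × 100 versus vehicle controls, mean ± SEM.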

[7] = system: Rattus norvegicus; experiment: Antipyretic activity against brewer's yeast-induced hyperthermia in Wistar rat assessed as change in rectal temperature at 30 mg/kg, po after 30 mins; outline: as §3
[8] = system: Staphylococcus aureus; experiment: Antimicrobial activity against Staphylococcus aureus after 24 hrs by twofold serial dilution method; outline: as §2
[9] = system: Rattus norvegicus; experiment: Antipyretic activity against brewer's yeast-induced hyperthermia in Wistar rat assessed as change in rectal temperature at 60 mg/kg, po after 150 mins; outline: as §3
[10] = system: Rattus norvegicus; experiment: Antipyretic activity against brewer's yeast-induced hyperthermia in Wistar rat assessed as change in rectal temperature at 60 mg/kg, po after 60 mins; outline: as §3
[11] = system: Mus musculus; experiment: Analgesic activity in albino mouse assessed as inhibition of acetic acid-induced writhing response at 60 mg/kg, po administered 1 hr prior to acetic acid challenge relative to control; outline: as §4
[12] = system: Escherichia coli; experiment: Antimicrobial activity against Escherichia coli after 24 hrs by twofold serial dilution method; outline: as §2
[13] = system: Klebsiella pneumoniae; experiment: Antimicrobial activity against Klebsiella pneumoniae after 24 hrs by twofold serial dilution method; outline: as §2
[14] = system: Rattus norvegicus; experiment: Antipyretic activity against brewer's yeast-induced hyperthermia in Wistar rat assessed as change in rectal temperature at 60 mg/kg, po after 90 mins; outline: as §3
[15] = system: Mus musculus; experiment: Analgesic activity in albino mouse assessed as inhibition of acetic acid-induced writhing response at 90 mg/kg, po administered 1 hr prior to acetic acid challenge relative to control; outline: as §4
[16] = system: Rattus norvegicus; experiment: Antipyretic activity against brewer's yeast-induced hyperthermia in Wistar rat assessed as change in rectal temperature at 60 mg/kg, po after 120 mins; outline: as §3
[17] = system: Candida albicans; experiment: Antimicrobial activity against Candida albicans after 72 to 96 hrs by twofold serial dilution method; outline: as §1
[18] = system: Rattus norvegicus; experiment: Antipyretic activity against brewer's yeast-induced hyperthermia in Wistar rat assessed as change in rectal temperature at 60 mg/kg, po after 30 mins; outline: as §3
[19] = system: Rhizopus; experiment: Antimicrobial activity against Rhizopus sp. after 72 to 96 hrs by twofold serial dilution method; outline: as §1
[20] = system: Pseudomonas aeruginosa; experiment: Antimicrobial activity against Pseudomonas aeruginosa after 24 hrs by twofold serial dilution method; outline: as §2
[21] = system: Aspergillus niger; experiment: Antimicrobial activity against Aspergillus niger after 72 to 96 hrs by twofold serial dilution method; outline: as §1
[22] = system: Rattus norvegicus; experiment: Antipyretic activity against brewer's yeast-induced hyperthermia in Wistar rat assessed as change in rectal temperature at 30 mg/kg, po after 150 mins; outline: as §3

Compound | MIC [1] [µg/mL] | MIC [2] [µg/mL] | Activity [3] [°C] | Activity [4] [°C] | Activity [5] [°C] | inhibition in vivo at 30 mg/kg [6] [%] | Activity [7] [°C] | MIC [8] [µg/mL] | Activity [9] [°C] | Activity [10] [°C] | inhibition in vivo at 60 mg/kg [11] [%] | MIC [12] [µg/mL] | MIC [13] [µg/mL] | Activity [14] [°C] | inhibition in vivo at 90 mg/kg [15] [%] | Activity [16] [°C] | MIC [17] [µg/mL] | Activity [18] [°C] | MIC [19] [µg/mL] | MIC [21] [µg/mL] | also measured
COc1ccc(C2C(C)C(=O)C(C)C(c3ccc(OC)cc3)N2C(=O)CN2CCN(C)CC2)cc1 (stereo unspecified) | 12.5 (≈ 26.1 µM) | 100 (≈ 208 µM) | 38.01 | 37.95 | 37.8 | 46.2 | 38.1 | 12.5 (≈ 26.1 µM) | 37.6 | 38.95 | 59.1 | 25 (≈ 52.1 µM) | 25 (≈ 52.1 µM) | 37.9 | 38.7 | 37.85 | 6.25 (≈ 13 µM) | 38.01 | 25 (≈ 52.1 µM) | 25 (≈ 52.1 µM) | MIC [20]: 50 µg/mL (≈ 104 µM); Activity [22]: 37.7 °C
CCC1C(=O)CC(c2ccccc2)N(C(=O)CN2CCN(C)CC2)C1c1ccccc1 (stereo unspecified) | > 200 | 100 (≈ 238 µM) | 38.22 | 38.15 | 38.01 | 8 | 38.27 | 100 (≈ 238 µM) | 38.9 | 38.2 | 4.5 | > 200 | 50 (≈ 119 µM) | 38.1 | 1.2 | 38.95 | 100 (≈ 238 µM) | 38.25 | > 200 | 200 (≈ 477 µM) | MIC [20]: 200 µg/mL (≈ 477 µM); Activity [22]: 38.98 °C
CC1C(=O)CC(c2ccccc2)N(C(=O)CN2CCN(C)CC2)C1c1ccccc1 (stereo unspecified) | 100 (≈ 247 µM) | 200 (≈ 493 µM) | 38.2 | 38.1 | 38.03 | 6.3 | 38.25 | > 200 | 38.95 | 38.1 | 15.6 | 100 (≈ 247 µM) | 200 (≈ 493 µM) | 38.02 | 17.7 | 38.01 | > 200 | 38.2 | > 200 | 100 (≈ 247 µM) | MIC [20]: > 200 µg/mL; Activity [22]: 38.01 °C
C[C@@H]1[C@H](O)[C@@H](C)/C=C/C=C/C=C/C=C/C=C/C=C/C=C/[C@H](O[C@@H]2O[C@H](C)[C@@H](O)[C@H](N)[C@@H]2O)C[C@@H]2O[C@](O)(C[C@@H](O)C[C@@H](O)[C@H](O)CC[C@@H](O)C[C@@H](O)CC(=O)O[C@H]1C)C[C@H](O)[C@H]2C(=O)O [AMPHOTERICIN B] | 50 (≈ 54.1 µM) | – | – | – | – | – | – | – | – | – | – | – | – | – | – | – | 25 (≈ 27.1 µM) | – | 25 (≈ 27.1 µM) | 50 (≈ 54.1 µM) | –
CC(=O)Oc1ccccc1C(=O)O [ASPIRIN] | – | – | – | – | – | 44.8 | – | – | – | – | 57.9 | – | – | – | 38.6 | – | – | – | – | – | –
O=C(O)c1cn(C2CC2)c2cc(N3CCNCC3)c(F)cc2c1=O [CIPROFLOXACIN] | – | 50 (≈ 151 µM) | – | – | – | – | – | – | – | – | – | 25 (≈ 75.4 µM) | 25 (≈ 75.4 µM) | – | – | – | – | – | – | – | –
